Assays:
Homo sapiens = species on record: Homo sapiens; assay: Selectivity for human GABA-beta-3 receptor over human GABA alpha-1-beta-2-gamma-2 receptor
Summary of the method: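 Selectivity from [³H]EBOB competition binding run separately on each receptor. β3 assay: membranes (50 µg protein) from hygromycin-selected Drosophila S2 cells stably expressing human β3, copper sulfate-induced 24 h before harvest; 0.5 nM [³H]EBOB, 10 mM Na phosphate/300 mM NaCl pH 7.5, 22 °C, 70 min. α1β2γ2 assay: membranes (150 µg) from stable HEK-293 cells; 1 nM [³H]EBOB, 50 mM Na phosphate/200 mM NaCl pH 7.4, 25 °C, 90 min. Both assays: GF/B filtration, scintillation counting, nonspecific binding with 5 µM EBOB, ≥3 repeats, probit IC50, then Cheng–Prusoff Ki (Kd 5.0 and 10.7 nM).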

[1] = biological target: GABA A receptor alpha-1/beta-2/gamma-2 (Homo sapiens); assay: Displacement of [3H]EBOB from human recombinant GABA alpha-1-beta-2-gamma-2 receptor expressed in HEK293 cells
Musca domestica = assay: Insecticidal activity against house fly WHO/SRS assessed as mortality after 24 hrs; type: functional
Summary of the method: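 Adult female houseflies, 3–5 days post-emergence, pretreated with piperonyl butoxide (10 µg in 1 µL acetone) 1 h before topical thoracic dosing of compound in 1 µL acetone at several doses; 30 flies per dose, kept at 25 °C with sugar and water. Mortality read at 24 h, three repeats; LD50 by probit on mean mortality.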

[2] = biological target: T1, Gamma-aminobutyric acid receptor subunit beta-3 (Homo sapiens, UniProt P28472); assay: Displacement of [3H]EBOB from human recombinant GABAbeta3 receptor expressed in HEK293 cells; type: cell-based
T1 sequence (P28472 whole entry): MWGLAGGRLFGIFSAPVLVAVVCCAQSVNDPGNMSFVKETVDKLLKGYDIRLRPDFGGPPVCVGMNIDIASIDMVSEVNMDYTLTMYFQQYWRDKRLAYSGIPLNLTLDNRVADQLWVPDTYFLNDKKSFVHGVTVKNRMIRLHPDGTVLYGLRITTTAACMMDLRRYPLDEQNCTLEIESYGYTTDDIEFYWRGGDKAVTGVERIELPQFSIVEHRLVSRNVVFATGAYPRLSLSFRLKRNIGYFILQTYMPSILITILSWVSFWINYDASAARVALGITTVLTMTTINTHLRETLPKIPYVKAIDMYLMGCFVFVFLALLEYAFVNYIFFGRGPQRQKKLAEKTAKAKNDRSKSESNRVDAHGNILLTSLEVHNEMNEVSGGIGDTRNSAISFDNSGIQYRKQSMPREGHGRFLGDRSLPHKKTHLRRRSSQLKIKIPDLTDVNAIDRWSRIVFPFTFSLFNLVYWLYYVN

Structure (SMILES)	Ratio Ki (Homo sapiens)	Ki [1]	LD50 (Musca domestica)	Ki [2]
FC(F)(F)c1cc(Cl)c(-n2cc(C3CCCCC3)nn2)c(Cl)c1	127	1.5 µM	–	–
FC(F)(F)c1cc(Cl)c(-n2cc(CCCCl)nn2)c(Cl)c1	378	0.616 µM	–	–
CCCCc1cn(-c2c(Cl)cc(Br)cc2Cl)nn1	> 293	> 9.15 µM	–	–
CCCCCc1cn(-c2c(Cl)cc(C(F)(F)F)cc2Cl)nn1	50	1.39 µM	–	–
CC(C)(C)c1cn(-c2c(Cl)cc(C(F)(F)F)cc2Cl)nn1	470	0.39 µM	1.86 pmol	–
CCCc1cn(-c2c(Cl)cc(C(F)(F)F)cc2Cl)nn1	220	0.47 µM	–	–
CCCc1nnn(-c2c(Br)cc(C(F)(F)F)cc2Br)c1C	> 673	> 9.15 µM	–	0.0136 µM
CCCCc1cn(-c2c(Cl)cc(C(F)(F)F)cc2Cl)nn1	362	1.01 µM	–	–
CCCc1nnn(-c2c(Cl)cc(C(F)(F)F)cc2Cl)c1CO	153	0.387 µM	–	0.00253 µM
CCCc1nnn(-c2c(Cl)cc(C(F)(F)F)cc2Cl)c1CCC	> 71.5	> 9.15 µM	–	0.128 µM
CCCc1nnn(-c2c(Cl)cc(C(F)(F)F)cc2Cl)c1CC	> 1130	> 9.15 µM	–	0.00807 µM
FC(F)(F)c1cc(Cl)c(-n2nncc2-c2ccccc2)c(Cl)c1	> 19.3	> 9.15 µM	–	–
CCCCc1cnnn1-c1c(Cl)cc(Cl)cc1Cl	> 2.24	> 9.15 µM	–	–
CCCCCCc1cn(-c2c(Cl)cc(C(F)(F)F)cc2Cl)nn1	5.05	1.98 µM	–	–
CCCc1c(CO)nnn1-c1c(Cl)cc(C(F)(F)F)cc1Cl	> 2.65	> 9.15 µM	–	3.45 µM
Nc1c(-c2ccccc2)nnn1-c1c(Cl)cc(C(F)(F)F)cc1Cl	57.1	1.16 µM	–	–
CCCc1c(C)nnn1-c1c(Cl)cc(C(F)(F)F)cc1Cl	> 17	> 9.15 µM	–	0.539 µM
CCCc1cnnn1-c1c(Cl)cc(C(F)(F)F)cc1Cl	> 12.1	> 9.15 µM	–	–
CCCc1nnn(-c2c(Cl)cc(C(F)(F)F)cc2Cl)c1CCl	403	0.266 µM	5.17 pmol	0.000659 µM

Structure (SMILES)	Ratio Ki (Homo sapiens)	Ki [1]	LD50 (Musca domestica)	Ki [2]
CCCCCCc1cnnn1-c1c(Cl)cc(C(F)(F)F)cc1Cl	> 10.6	> 9.15 µM	–	–
CCCCc1cn(-c2ccc(Br)cc2)nn1	> 2.87	> 9.15 µM	–	–
CCCCc1cnnn1-c1c(Cl)cccc1Cl	> 4.46	> 9.15 µM	–	–
CCCc1c(CC)nnn1-c1c(Cl)cc(C(F)(F)F)cc1Cl	> 194	> 9.15 µM	–	0.0472 µM
C#Cc1ccc(-n2nncc2CCCC)cc1	> 1.21	> 9.15 µM	–	–
CCCCc1cnnn1-c1c(Cl)cc(Br)cc1Cl	> 11.7	> 9.15 µM	–	–
CCCCc1cn(-c2c(Cl)cc(Cl)cc2Cl)nn1	> 111	> 9.15 µM	–	–
CCc1nnn(-c2c(Cl)cc(C(F)(F)F)cc2Cl)c1C	150	1.06 µM	–	0.00708 µM
CCCc1c(CCl)nnn1-c1c(Cl)cc(C(F)(F)F)cc1Cl	> 137	> 9.15 µM	–	0.0667 µM
C#Cc1cc(Cl)c(-n2cc(CCCC)nn2)c(Cl)c1	> 264	> 9.15 µM	–	–
CCCCc1cnnn1-c1ccc(C(F)(F)F)cc1	> 1.73	> 9.15 µM	–	–
CCc1nnn(-c2c(Cl)cc(C(F)(F)F)cc2Cl)c1CC	–	–	–	0.00427 µM
CCCc1nnn(-c2c(Cl)cc(C(F)(F)F)cc2Cl)c1C	166	0.322 µM	–	0.00194 µM
FC(F)(F)c1cc(Cl)c(-n2cc(-c3ccccc3)nn2)c(Cl)c1	> 71.5	> 9.15 µM	–	–
CCCCCc1cnnn1-c1c(Cl)cc(C(F)(F)F)cc1Cl	> 6.58	> 9.15 µM	–	–
CCc1c(C)nnn1-c1c(Cl)cc(C(F)(F)F)cc1Cl	–	–	–	0.0701 µM
CCCCc1cn(-c2c(Cl)cccc2Cl)nn1	> 2.6	> 9.15 µM	–	–
CCCCc1cnnn1-c1ccc(Br)cc1	> 3.35	> 9.15 µM	–	–
